In ChEMBL document CHEMBL1121898, “Potential antiestrogens. Synthesis and evaluation of mammary tumor inhibiting activity of 1,2-dialkyl-1,2-bis(3'-hydroxyphenyl)ethanes” (1981):
Values joined by “and” are separate entries in the source; they are usually repeats but may differ in a detail not shown here. Equal entries are not always repeated. Active and inactive are the calls of the source.

Legend:
Rattus norvegicus [1] = species: Rattus norvegicus; assay: Complete remission of DMBA-induced hormone-dependent mammary carcinoma tumors in rats at 36 mg; format: functional
Method in brief: (§1)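 Female SD rats bearing DMBA-induced, hormone-dependent mammary adenocarcinoma, with at least one tumor >140 mm², were grouped in tens. Dosing was sc per kg body weight: a single dose daily Monday–Thursday and a double dose Friday. Ovariectomy served as the comparison arm. Complete remission was defined as a tumor no longer palpable. Body weight and tumor area changes were also recorded.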

Rattus norvegicus [2] = species: Rattus norvegicus; assay: Complete remission of DMBA-induced hormone-dependent mammary carcinoma tumors in rats at 72 mg; format: functional; method in brief: as §1
Rattus norvegicus [3] = species: Rattus norvegicus; assay: Final number of DMBA-induced hormone-dependent mammary carcinoma tumors in rats at 36 mg; format: functional
Method in brief: (§2)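 Sprague-Dawley rats carrying DMBA-induced, hormone-dependent mammary adenocarcinoma, at least one tumor >140 mm², were placed in groups of ten. Compounds were given sc, with doses in mg/kg: a single daily dose Monday to Thursday and a double dose on Friday. Ovariectomy served as a comparator group. New tumors arising during the test were counted.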

Rattus norvegicus [4] = species: Rattus norvegicus; assay: Partial remission of DMBA-induced hormone-dependent mammary carcinoma tumors in rats at 18 mg; format: functional
Method in brief: (§3)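 DMBA-induced, hormone-dependent mammary adenocarcinoma in SD rats. Rats bearing at least one tumor >140 mm² were placed in groups of ten. Compound was given sc as a single dose (mg/kg) daily Monday–Thursday and a double dose on Friday. Tumors were counted at the start and as new tumors; responses were scored as complete remission (not palpable), partial remission (≥50% reduction), no change or progression. Tumor area and body weight were recorded as % change.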

Rattus norvegicus [5] = species: Rattus norvegicus; assay: Partial remission of DMBA-induced hormone-dependent mammary carcinoma tumors in rats at 72 mg; format: functional; method in brief: as §3
Rattus norvegicus [6] = species: Rattus norvegicus; assay: Percent change in body weight DMBA-induced hormone-dependent mammary carcinoma tumors in rats at 18 mg for 7 days; format: functional; method in brief: as §3
Rattus norvegicus [7] = species: Rattus norvegicus; assay: Percent change in body weight DMBA-induced hormone-dependent mammary carcinoma tumors in rats at 72 mg for 7 days; format: functional
Rattus norvegicus [8] = species: Rattus norvegicus; assay: Percent change in DMBA-induced hormone-dependent mammary carcinoma tumor area at 36 mg after 28 days; format: functional; method in brief: as §3
Rattus norvegicus [9] = species: Rattus norvegicus; assay: Percent change in DMBA-induced hormone-dependent mammary carcinoma tumor area at 18 mg after 28 days; format: functional; method in brief: as §3
Rattus norvegicus [10] = species: Rattus norvegicus; assay: Partial remission of DMBA-induced hormone-dependent mammary carcinoma tumors in rats at 36 mg; format: functional; method in brief: as §3
Rattus norvegicus [11] = species: Rattus norvegicus; assay: Percent unchanged tumor size of DMBA-induced hormone-dependent mammary carcinoma tumors in rats at 36 mg; format: functional
Rattus norvegicus [12] = species: Rattus norvegicus; assay: Percent unchanged tumor size of DMBA-induced hormone-dependent mammary carcinoma tumors in rats at 72 mg; format: functional
Rattus norvegicus [13] = species: Rattus norvegicus; assay: Percent unchanged tumor size of DMBA-induced hormone-dependent mammary carcinoma tumors in rats at 18 mg; format: functional
Rattus norvegicus [14] = species: Rattus norvegicus; assay: Progression of DMBA-induced hormone-dependent mammary carcinoma tumors in rats at 72 mg; format: functional; method in brief: as §3
Rattus norvegicus [15] = species: Rattus norvegicus; assay: Progression of DMBA-induced hormone-dependent mammary carcinoma tumors in rats at 18 mg; format: functional
Rattus norvegicus [16] = species: Rattus norvegicus; assay: Complete remission of DMBA-induced hormone-dependent mammary carcinoma tumors in rats at 18 mg; format: functional; method in brief: as §1
Rattus norvegicus [17] = species: Rattus norvegicus; assay: Initial tumor number of DMBA-induced hormone-dependent mammary carcinoma in rats at 36 mg; format: functional; method in brief: as §3
Rattus norvegicus [18] = species: Rattus norvegicus; assay: Initial tumor number of DMBA-induced hormone-dependent mammary carcinoma in rats at 72 mg; format: functional; method in brief: as §3
MCF7 [19] = assay: Inhibition of estrogen receptor positive MCF-7 cell proliferation as percent treated/control cell number after 10 days at 10e-6 M; format: functional, Homo sapiens
Method in brief: (§4)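 MCF-7 cells were grown in McCoy's 5a medium with fetal bovine serum stripped by DCC (0.5 h, 45 °C). Compounds were dissolved in ethanol (final ≤0.5%) and diluted in complete medium. Cells were seeded at 5×10^4 cells/plate. On day 10, three replicate plates per group were counted by Coulter counter, three counts per plate. Percent T/C = test/control. In a retest, compounds were given at 10^-7 M with 17β-estradiol at 10^-7 or 10^-8 M.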

MCF7 [20] = assay: Inhibition of estrogen receptor positive MCF-7 cell proliferation as percent treated/control cell number after 10 days at 10e-7 M; format: functional, Homo sapiens; method in brief: as §4
MCF7 [21] = assay: Inhibition of estrogen receptor positive MCF-7 cell proliferation as percent treated/control cell number after 10 days at 10e-7 M with 10e-7 M 17-beta-estradiol; format: functional, Homo sapiens; method in brief: as §4
MCF7 [22] = assay: Inhibition of estrogen receptor positive MCF-7 cell proliferation as percent treated/control cell number after 10 days at 10e-8 M; format: functional, Homo sapiens; method in brief: as §4
MCF7 [23] = assay: Inhibition of estrogen receptor positive MCF-7 cell proliferation as cell number after 10 days at 10e-8 M; format: functional, Homo sapiens; method in brief: as §4
MCF7 [24] = assay: Inhibition of estrogen receptor positive MCF-7 cell proliferation as cell number after 10 days at 10e-9 M; format: functional, Homo sapiens; method in brief: as §4
MCF7 [25] = assay: Inhibition of estrogen receptor positive MCF-7 cell proliferation as percent treated/control cell number after 10 days at 10e-9 M; format: functional, Homo sapiens; method in brief: as §4
MCF7 [26] = assay: Inhibition of estrogen receptor positive MCF-7 cell proliferation as cell number after 10 days at 10e-6 M; format: functional, Homo sapiens; method in brief: as §4
MCF7 [27] = assay: Inhibition of estrogen receptor positive MCF-7 cell proliferation as cell number after 10 days at 10e-7 M and 10e-8 M 17-beta-estradiol; format: functional, Homo sapiens; method in brief: as §4
MCF7 [28] = assay: Inhibition of estrogen receptor positive MCF-7 cell proliferation as cell number after 10 days at 10e-7 M and 10e-7 M 17-beta-estradiol; format: functional, Homo sapiens; method in brief: as §4
MCF7 [29] = assay: (§5) Inhibition of estrogen receptor positive MCF-7 cell proliferation as cell number after 10 days at 10e-7 M; format: functional, Homo sapiens; method in brief: as §4
MCF7 [30] = assay: as §5; format: functional, Homo sapiens; method in brief: as §4; remark: listed apart in the source
Rattus norvegicus [31] = species: Rattus norvegicus; assay: Initial tumor number of DMBA-induced hormone-dependent mammary carcinoma in rats at 18 mg; format: functional; method in brief: as §3
Rattus norvegicus [32] = species: Rattus norvegicus; assay: Percent change in DMBA-induced hormone-dependent mammary carcinoma tumor area at 72 mg after 28 days; format: functional; method in brief: as §3
[33] = molecular target: T1, Estrogen receptor (Mus musculus) (UniProt O08537+P19785); assay: Antiestrogenic activity in uterotrophic test in mice at 0.1 ug (experiment 1); format: functional
Method in brief: (§6)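 Immature female NMRI mice, 20 days old (14.5 ± 1.2 g), randomly grouped 10 per group. Each received a daily sc injection for 3 days of 0.1 mL olive oil solution containing test compound, together with estrone to stimulate uterine growth. Uteri were removed 24 h after the last injection and weighed. Results are reported as % inhibition of the estrone-stimulated uterine weight gain, mean ± SD.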

[34] = molecular target: T1, Estrogen receptor (Mus musculus); assay: Antiestrogenic activity in uterotrophic test in mice at 5 ug (experiment 2); format: functional; method in brief: as §6
[35] = molecular target: T1, Estrogen receptor (Mus musculus); assay: Antiestrogenic activity in uterotrophic test in mice at 500 ug (experiment 3); format: functional; method in brief: as §6
[36] = molecular target: T1, Estrogen receptor (Mus musculus); assay: Antiestrogenic activity in uterotrophic test in mice at 0 ug (experiment 2); format: functional; method in brief: as §6
[37] = molecular target: T1, Estrogen receptor (Mus musculus); assay: Antiestrogenic activity in uterotrophic test in mice at 0 ug (experiment 3); format: functional; method in brief: as §6
[38] = molecular target: T1, Estrogen receptor (Mus musculus); assay: Antiestrogenic activity in uterotrophic test in mice at 50 ug (experiment 3); format: functional; method in brief: as §6
MCF7 [39] = assay: Inhibition of estrogen receptor positive MCF-7 cell proliferation as percent treated/control cell number after 10 days at 10e-7 M with 10e-8 M 17-beta-estradiol; format: functional, Homo sapiens; method in brief: as §4
[40] = molecular target: T1, Estrogen receptor (Mus musculus); assay: Estrogenic activity in uterotrophic test in mice; No effect; format: functional
Method in brief: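 Immature (20-day-old) female NMRI mice, 14.5 ± 1.2 g, randomized into groups of 10. Given the test compound sc daily for 3 days in 0.1 mL olive oil. Uteri removed 24 h after the last injection; uterine weight taken as the read-out, means ± SD. Dose in μg.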

[41] = molecular target: T1, Estrogen receptor (Mus musculus); assay: Inhibitory activity in mouse uterine weight test at 5 ug (experiment 2); format: functional
Method in brief: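 Antiuterotrophic (Dorfman) assay in immature 20-day-old female NMRI mice, groups of 10. Uterine growth was stimulated with estrone (0.1 μg) and the test compound was given alongside it, sc daily for 3 days in 0.1 mL olive oil. Uteri were taken 24 h after the last dose. Uterine weight is reported as means ± SD and inhibition as % of the estrone-stimulated response.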

[42] = molecular target: T1, Estrogen receptor (Mus musculus); assay: Inhibitory activity in mouse uterine weight test at 50 ug (experiment 3); format: functional
Method in brief: (§7)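 Immature female NMRI mice, 20 days old (14.5 ± 1.2 g), in random groups of 10. They received sc injections daily for 3 days of 0.1 mL olive oil containing test compound, with estrone 0.1 μg given to stimulate uterine growth. Uteri were removed 24 h after the last injection and weighed (mean ± SD). Result is percent inhibition of the estrone-stimulated uterine weight gain.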

[43] = molecular target: T1, Estrogen receptor (Mus musculus); assay: Inhibitory activity in mouse uterine weight test at 500 ug (experiment 3); format: functional; method in brief: as §7
Rattus norvegicus [44] = species: Rattus norvegicus; assay: Final number of DMBA-induced hormone-dependent mammary carcinoma tumors in rats at 18 mg; format: functional; method in brief: as §2
Rattus norvegicus [45] = species: Rattus norvegicus; assay: Final number of DMBA-induced hormone-dependent mammary carcinoma tumors in rats at 72 mg; format: functional; method in brief: as §2
Rattus norvegicus [46] = species: Rattus norvegicus; assay: Percent change in body weight DMBA-induced hormone-dependent mammary carcinoma tumors in rats at 36 mg for 7 days; format: functional
[47] = system: Estrogen receptor (Bos taurus); assay: Displacement of [3H]estradiol from calf estrogen receptor

T1 sequence (O08537 whole entry, looked up): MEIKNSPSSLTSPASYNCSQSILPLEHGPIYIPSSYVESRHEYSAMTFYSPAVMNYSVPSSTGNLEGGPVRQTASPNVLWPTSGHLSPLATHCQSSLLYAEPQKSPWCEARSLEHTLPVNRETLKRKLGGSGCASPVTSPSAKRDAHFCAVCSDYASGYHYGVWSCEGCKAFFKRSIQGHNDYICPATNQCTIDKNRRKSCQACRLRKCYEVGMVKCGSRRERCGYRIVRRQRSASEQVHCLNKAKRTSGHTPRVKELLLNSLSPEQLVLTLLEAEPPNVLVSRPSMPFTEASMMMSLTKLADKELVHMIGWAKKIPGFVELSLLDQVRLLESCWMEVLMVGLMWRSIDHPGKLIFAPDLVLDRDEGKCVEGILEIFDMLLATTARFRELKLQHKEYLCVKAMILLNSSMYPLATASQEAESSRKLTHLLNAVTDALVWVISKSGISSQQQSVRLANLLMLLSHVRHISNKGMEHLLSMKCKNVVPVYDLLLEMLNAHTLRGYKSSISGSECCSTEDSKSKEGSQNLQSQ
T1 sequence (P19785 whole entry, looked up): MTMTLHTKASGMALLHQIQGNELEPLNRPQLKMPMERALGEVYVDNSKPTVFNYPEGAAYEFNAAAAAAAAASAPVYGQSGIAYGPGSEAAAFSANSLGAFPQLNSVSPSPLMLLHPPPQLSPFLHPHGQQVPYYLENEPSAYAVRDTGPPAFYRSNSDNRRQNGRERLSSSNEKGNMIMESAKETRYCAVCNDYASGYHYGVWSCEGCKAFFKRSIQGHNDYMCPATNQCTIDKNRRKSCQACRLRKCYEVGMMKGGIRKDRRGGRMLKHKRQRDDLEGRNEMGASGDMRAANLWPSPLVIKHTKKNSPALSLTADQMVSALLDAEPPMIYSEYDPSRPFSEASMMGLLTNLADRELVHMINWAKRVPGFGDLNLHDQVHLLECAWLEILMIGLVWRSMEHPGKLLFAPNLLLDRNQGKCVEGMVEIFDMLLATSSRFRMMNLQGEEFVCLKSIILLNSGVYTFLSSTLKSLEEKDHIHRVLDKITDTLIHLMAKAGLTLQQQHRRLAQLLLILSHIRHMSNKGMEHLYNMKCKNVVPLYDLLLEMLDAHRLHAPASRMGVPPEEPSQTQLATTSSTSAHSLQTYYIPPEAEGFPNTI

Effect [33]: 38.5
Effect [34]: 36.5
Effect [35]: 29
Effect [36]: 10.5
Effect [37]: 9.9
Effect [38]: 34.3
Effect [40]: inactive
inhibition [41]: 7%
inhibition [42]: 12%
inhibition [43]: 31%
Ka [47]: 1.1e+07 M⁻¹
Compound: CC(c1cccc(O)c1)C(C)c1cccc(O)c1 (configuration not stated)
Tumors (Rattus norvegicus [1]): 29%
Tumors (Rattus norvegicus [2]): 34%
No. of tumors (Rattus norvegicus [3]): 12
Tumors (Rattus norvegicus [4]): 11%
Tumors (Rattus norvegicus [5]): 25%
Change (Rattus norvegicus [6]): 2.4%
Change (Rattus norvegicus [7]): 0.9%
Change (Rattus norvegicus [8]): 105%
Change (Rattus norvegicus [9]): 188%
Tumors (Rattus norvegicus [10]): 9%
Tumors (Rattus norvegicus [11]): 38%
Tumors (Rattus norvegicus [12]): 16%
Tumors (Rattus norvegicus [13]): 24%
Tumors (Rattus norvegicus [14]): 25%
Tumors (Rattus norvegicus [15]): 51%
Tumors (Rattus norvegicus [16]): 14%
No. of tumors (Rattus norvegicus [17]): 22
No. of tumors (Rattus norvegicus [18]): 26
T/C (MCF7 [19]): 71%
T/C (MCF7 [20]): 92% and 77%
T/C (MCF7 [21]): 107%
T/C (MCF7 [22]): 82%
Cell number (MCF7 [23]): 35900
Cell number (MCF7 [24]): 39800
T/C (MCF7 [25]): 91%
Cell number (MCF7 [26]): 32200
Cell number (MCF7 [27]): 8000
Cell number (MCF7 [28]): 7100
Cell number (MCF7 [29]): 6100
Cell number (MCF7 [30]): 33600
No. of tumors (Rattus norvegicus [31]): 21
Change (Rattus norvegicus [32]): 6%
T/C (MCF7 [39]): 121%
No. of tumors (Rattus norvegicus [44]): 16
No. of tumors (Rattus norvegicus [45]): 22
Change (Rattus norvegicus [46]): 1.6%
